The values that follow come from ChEMBL document CHEMBL1154414, “In vitro and in vivo activities of T-705 against arenavirus and bunyavirus infections” (Antimicrob Agents Chemother, 2007).

Experiment [1] deals with Punta Toro virus. Kind of experiment: Antiviral activity against 5000 PFU Punta Toro virus Adames infected C57BL/6 mouse assessed as mean day of death at 10 mg/kg, po twice daily for 5 days administered 24 hrs post viral challenge. Type of experiment: functional. In short, it runs like this: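 PTV was inoculated subcutaneously into mice in groups of 15 (25–30 placebo). Dosing was by oral gavage twice daily for 5–7 days, with T-705 suspended in 0.4% CMC and ribavirin in saline. Remaining animals were observed 21–28 days for survival and day of death. Test doses had first been checked for tolerance in uninfected animals.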

Experiment [2] deals with Punta Toro virus. Kind of experiment: Antiviral activity against 5000 PFU Punta Toro virus Adames infected C57BL/6 mouse assessed as animals with detectable virus level in liver at 30 mg/kg, po twice daily administered 24 hrs post viral challenge measured on day 3 of viral infection. Type of experiment: functional. In a few lines:
(§1)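 Mice were infected subcutaneously with PTV and dosed by oral gavage twice daily; 5 per group (10 placebo) were killed on day 3 or 4. Liver homogenate or serum was serially diluted onto triplicate LLC-MK2 monolayers, and CPE was read 6–8 days later. 50% endpoints gave log10 CCID50 per 0.1 g liver or 0.1 ml serum. Detection range was 2.8–9.5; undetectable samples were assigned <2.8.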

Experiment [3] relates to Punta Toro virus. Kind of experiment: Antiviral activity against 5000 PFU Punta Toro virus Adames infected C57BL/6 mouse assessed as mean viral titer per 0.1 mL of serum at 10 mg/kg, po twice daily administered 24 hrs post viral challenge measured on day 3 of viral infection. It counts as functional. In short, it runs like this:
as §1

For experiment [4], the system named is Punta Toro virus. Kind of experiment: Antiviral activity against 5000 PFU Punta Toro virus Adames infected C57BL/6 mouse assessed as animals with detectable virus level in serum at 10 mg/kg, po twice daily administered 24 hrs post viral challenge measured on day 3 of viral infection. Type of experiment: functional. In a few lines:
as §1

The test system of experiment [5] is Punta Toro virus. Kind of experiment: Antiviral activity against 50 PFU Punta Toro virus Adames infected C57BL/6 mouse assessed as survival at 30 mg/kg, po twice daily for 5 days administered 24 hrs post viral challenge. It counts as functional, organism-based. More on the design: dose 30 mg/kg. In short, it runs like this: (§2)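 Groups of 15 mice (25–30 placebo) were inoculated subcutaneously with PTV. Drug in 0.4% carboxymethylcellulose was given by oral gavage twice daily.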

For experiment [6], the system named is Punta Toro virus. Kind of experiment: Antiviral activity against 50 PFU Punta Toro virus Adames infected C57BL/6 mouse assessed as mean viral titer per 0.1 g of liver at 10 mg/kg, po twice daily administered 24 hrs post viral challenge measured on day 3 of viral infection. It counts as functional. In a few lines:
(§3)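 Mice were infected subcutaneously with PTV and dosed by oral gavage twice daily with drug in 0.4% CMC. Five per group (10 placebo) were sacrificed on day 3 or 4. Serially diluted liver homogenate or serum went into triplicate LLC-MK2 wells, and CPE 50% endpoints were read at 6–8 days. The range was 2.8–9.5 log10 CCID50/0.1 g or 0.1 ml, with undetectable samples set to 2.8 and saturated samples to 9.5.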

The subject of experiment [7] is Punta Toro virus. Kind of experiment: Antiviral activity against 50 PFU Punta Toro virus Adames infected C57BL/6 mouse assessed as mean viral titer per 0.1 mL of serum at 10 mg/kg, po twice daily administered 24 hrs post viral challenge measured on day 3 of viral infection. Type of experiment: functional. In a few lines: as §3
Experiment [8] concerns Punta Toro virus. Kind of experiment: Antiviral activity against 50 PFU Punta Toro virus Adames infected C57BL/6 mouse assessed as animals with detectable virus level in serum at 30 mg/kg, po twice daily administered 24 hrs post viral challenge measured on day 3 of viral infection. It counts as functional. In short, it runs like this:
(§4)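 T-705 was suspended in 0.4% carboxymethylcellulose and given by oral gavage twice daily. Mice were infected subcutaneously with PTV. Five mice per group (10 placebo) were sacrificed on day 3 or 4. Liver homogenate or serum was serially diluted onto triplicate LLC-MK2 monolayers, and CPE was read at 6–8 days. The detection limit was 2.8 log10 CCID50 per 0.1 g liver or 0.1 ml serum.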

The subject of experiment [9] is Sandfly fever Naples virus. Kind of experiment: Antiviral activity against Sandfly fever Naples virus assessed as inhibition of virus-induced visual cytopathic effect after 3 to 5 days. Type of experiment: functional, organism-based. In short, it runs like this:
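Virus in medium with 2% FBS was used at the CCID50 that gave maximal CPE. Half-log drug dilutions (DMSO stock, ≤1% DMSO at the top concentration) were added at infection. EC50 was derived by regression analysis.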

For experiment [10], the system named is Pichinde virus. Kind of experiment: Antiviral activity against Pichinde virus An 4763 infected Syrian golden hamster assessed as survival at 50 mg/kg, po twice daily for 7 days administered 72 hrs post viral-challenge. It counts as functional. In short, it runs like this: (§5)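 Groups of 15 hamsters (placebo 25-30) were challenged intraperitoneally (bilateral, 65 PFU) and dosed twice daily by oral gavage in 0.4% CMC for 5 to 7 days.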

Experiment [11] relates to Pichinde virus. Kind of experiment: Antiviral activity against Pichinde virus An 4763 infected Syrian golden hamster assessed as animals with detectable virus level in liver at 20 mg/kg, po twice daily for 7 days administered 72 hrs post viral-challenge measured on day 7 of viral infection. Type of experiment: functional. In a few lines:
(§6)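 Hamsters (groups of 15, placebo 25-30) were dosed orally by gavage twice daily (drug suspended in 0.4% CMC) after bilateral intraperitoneal challenge with 65 PFU. Five per group were killed on day 7. Liver homogenate or serum was serially diluted onto triplicate B-SC-1 wells, CPE was read at 6-8 days, and the 50% endpoint was taken. Range was 2.8-9.5 log10 CCID50/0.1 g or 0.1 ml, with undetectable assigned <2.8.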

Experiment [12] relates to Punta Toro virus. Kind of experiment: Antiviral activity against 500 PFU Punta Toro virus Adames infected C57BL/6 mouse assessed as mean day of death at 10 mg/kg, po twice daily for 5 days administered 24 hrs post viral challenge. It counts as functional. In short, it runs like this: as §2
For experiment [13], the system named is Punta Toro virus. Kind of experiment: Antiviral activity against 500 PFU Punta Toro virus Adames infected C57BL/6 mouse assessed as mean viral titer per 0.1 g of liver at 10 mg/kg, po twice daily administered 24 hrs post viral challenge measured on day 3 of viral infection. Type of experiment: functional. In short, it runs like this:
as §1

Experiment [14] concerns Punta Toro virus. Kind of experiment: Antiviral activity against 500 PFU Punta Toro virus Adames infected C57BL/6 mouse assessed as animals with detectable virus level in serum at 10 mg/kg, po twice daily administered 24 hrs post viral challenge measured on day 3 of viral infection. Type of experiment: functional. In short, it runs like this:
as §4

The subject of experiment [15] is Junin virus. Kind of experiment: Antiviral activity against Junin virus Candid-1 in Vero cells assessed as inhibition of virus-induced visual cytopathic effect after 7 to 8 days. Type of experiment: functional, organism-based. The following applies: Mammarenavirus juninense, Candid-1, Vero.
In experiment [16] the test system is Pichinde virus. Kind of experiment: Antiviral activity against Pichinde virus An 4763 infected Syrian golden hamster assessed as mean day of death at 40 mg/kg, po twice daily for 7 days administered 4 hrs before viral-challenge. Type of experiment: functional. In short, it runs like this:
as §5

In experiment [17] the test system is Pichinde virus. Kind of experiment: Antiviral activity against Pichinde virus An 4763 infected Syrian golden hamster assessed as mean serum ALT levels at 40 mg/kg, po twice daily for 7 days administered 4 hrs before viral-challenge measured on day 7 of viral infection. Type of experiment: functional. In short, it runs like this: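 Hamsters were challenged intraperitoneally (bilateral, 65 PFU) and given twice-daily oral gavage doses (0.4% CMC vehicle). Five per group were sacrificed on day 7 and serum was collected. Serum ALT activity was measured by kinetic assay. Three sham-infected animals set the baselines.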

In experiment [18] the test system is Pichinde virus. Kind of experiment: Antiviral activity against Pichinde virus An 4763 infected Syrian golden hamster assessed as animals with detectable virus level in liver at 50 mg/kg, po twice daily for 7 days administered 24 hrs post viral-challenge measured on day 7 of viral infection. Type of experiment: functional. In a few lines:
as §6

Experiment [19] relates to Pichinde virus. Kind of experiment: Antiviral activity against Pichinde virus An 4763 infected Syrian golden hamster assessed as animals with detectable virus level in liver at 20 mg/kg, po twice daily for 7 days administered 24 hrs post viral-challenge measured on day 7 of viral infection. It counts as functional. In a few lines: as §6

The source made the active and inactive calls. The rule behind the calls is not given here.

For `NC(=O)c1nc(F)cnc1O` [FAVIPIRAVIR], the Activity in experiment [1] stood at 4.4 days; in experiment [2] it was 20%; in experiment [4], 80%; in experiment [8], 80%; in experiment [11], 100%; in [12] it was 4.7 days. Further, the Activity turned out to be 100% in experiment [14]; 11 days in experiment [16]; 30 IU/L in [17]; 100% in experiment [18]; 100% in [19]. In addition, the log10CCID50 in experiment [3] was under 5.2; in experiment [6], under 2.8; in experiment [7], 6.9; in [13], under 2.8. Moreover, the outcome in experiment [5] was Active. Besides, the half-maximal effective concentration (EC50) in experiment [9] is 115 µM; in experiment [15], 5 µM. In experiment [10], the Efficacy amounted to 60%.
For `NC(=O)c1ncn([C@@H]2O[C@H](CO)[C@@H](O)[C@H]2O)n1` [RIBAVIRIN], the Activity stood at 4 days in [1]; 20% in experiment [2]; 100% in experiment [4]; 100% in [8]; 100% in experiment [11]; 5 days in [12]. Also, the Activity in experiment [14] is 100%; in [16] it was 11 days; in experiment [17], 30 IU/L; in experiment [18] it was 100%; in experiment [19] it was 100%. Moreover, the log10CCID50 in [3] is listed as 5.9; in experiment [6], under 3.3; in experiment [7], under 4.9; in [13], under 2.9. In addition, the outcome in experiment [5] was Active. Also, the EC50 in [9] was 90 µM; in experiment [15] it was 11 µM. Moreover, in [10], the Efficacy was determined as 60%.
